Bioassay records as filed in PubChem.
Rin1-Abl PPI inh = human Rin1-Abl interaction inhibition | actives 0.4% (n = 360,000) | TR-FRET Rin1/Abl binding, biochemical | P00519+Q13671 | inhibition, % at 7.35 µM; in the data active = inhibition above about 5%, passing the limit was not always enough
MBD2 DNA inh = MBD2-methylated oligo binding inhibition | Q9UBB5 | TR-FRET, MBD2 binding to methylated oligonucleotide | inhibition, % at 4.4 µM | actives 0.31% (n = 370,000) | AID 686964; in the data active = inhibition above about 13%
LEDGF integ inh = blocks HIV-1 LEDGF/p75-dependent DNA integration. TR-FRET IN-LEDGF/p75 DNA integration, Eu/Cy5. inhibition, % at 3.7 µM. actives 0.64% (n = 370,000). AID 743269;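 active = inhibition above the screen-wide mean plus 3 SD, cut at about 13% in these data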;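 also: signal is the Cy5 over europium emission ratio at 671 and 618 nm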
UHRF1 MBD2 ctr = UHRF1 methyl-DNA binding inhibition; UHRF1 binding to methylated oligo, TR-FRET; inhibition, % at 4.4 µM; Q96T88; actives 0.75% (n = 370,000); AID 687016; in the data active = inhibition above about 21%;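 also: UHRF1 SRA domain binding a hemimethylated CpG hairpin DNA probe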
Target sequence (Q96T88 whole entry, looked up, the tested form may be a part): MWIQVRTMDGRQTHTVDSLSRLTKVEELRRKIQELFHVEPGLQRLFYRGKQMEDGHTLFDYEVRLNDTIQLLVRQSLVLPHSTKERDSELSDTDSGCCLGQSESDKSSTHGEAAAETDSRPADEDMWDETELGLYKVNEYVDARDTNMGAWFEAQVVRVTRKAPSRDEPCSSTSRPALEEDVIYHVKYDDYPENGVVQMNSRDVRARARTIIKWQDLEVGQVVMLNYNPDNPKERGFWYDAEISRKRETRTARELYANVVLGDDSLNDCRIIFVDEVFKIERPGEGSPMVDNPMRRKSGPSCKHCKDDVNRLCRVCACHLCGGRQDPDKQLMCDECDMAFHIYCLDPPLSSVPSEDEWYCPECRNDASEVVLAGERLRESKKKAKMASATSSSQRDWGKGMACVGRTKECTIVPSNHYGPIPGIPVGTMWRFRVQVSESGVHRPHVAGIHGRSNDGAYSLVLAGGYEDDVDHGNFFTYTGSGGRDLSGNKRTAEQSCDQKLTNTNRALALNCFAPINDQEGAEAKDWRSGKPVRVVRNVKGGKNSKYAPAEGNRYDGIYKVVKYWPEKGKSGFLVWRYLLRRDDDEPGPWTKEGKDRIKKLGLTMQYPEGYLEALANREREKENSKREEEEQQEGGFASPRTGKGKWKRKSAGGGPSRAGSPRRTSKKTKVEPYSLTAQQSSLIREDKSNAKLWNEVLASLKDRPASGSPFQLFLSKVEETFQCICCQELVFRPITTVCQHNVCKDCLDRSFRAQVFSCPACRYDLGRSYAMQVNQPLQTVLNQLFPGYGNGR
TDP2 inh = blocks human TDP2 phosphodiesterase activity; O95551; recombinant TDP2, T5PNP hydrolysis, p-nitrophenol absorbance 415 nm; inhibition, % at 12.8 µM; actives 0.34% (n = 370,000);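 active = inhibition above the mean of all tested compounds plus 3 SD, set per campaign, cut at about 25% in these data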
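Incubation: 2 h at 37 °C; Test system: recombinant human TDP2; Quantity: enzyme 120 nM; Read-out basis: percent inhibition; Medium: 50 mM Tris-HCl pH 7.5 with Mg2+, KCl, DTT, BSA; Repeats: single replicate; Compound: 12.8 µM single point, 1% DMSO; Signal: epi absorbance; Reagent: 5 mM T5PNP chromogenic substrate; Benchmarks: no-enzyme high, DMSO-plus-enzyme low.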
Rin1 Abl conf = Rin1-Abl interaction inhibition confirmation; shares compounds with Rin1-Abl PPI inh; TR-FRET Rin1-Abl binding, purified proteins; inhibition, % at 7.35 µM; actives 49% (n = 1,300)
GFP quench = quenches GFP fluorescence, counter-screen for Rin1-Abl inhibitors; inhibition, % at 6.75 µM; inhibitors/quenchers counterscreen; shares compounds with Rin1-Abl PPI inh; actives 8.5% (n = 1,300); AID 602125;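 also: ABL1-eGFP fusion protein alone without its partner RIN1-SBP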
GFP quench dose = GFP fluorescence interference dose response; shares compounds with Rin1-Abl PPI inh; GFP fluorescence interference/quenching counterscreen; IC50, µM; 230 tested, under 10 active; call rule not given here;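 also: ABL1-eGFP fusion protein alone without its RIN1 binding partner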
Numbers stand for hits; 0 = inactive; - = no result given. The list is not random: actives were taken first. Their share in the collection is about 1.9%. Rule as the data show it, unless noted: active = inhibition above about 6.5%; inactive = the rest.

SMILES	Rin1-Abl PPI inh	MBD2 DNA inh	LEDGF integ inh	UHRF1 MBD2 ctr	TDP2 inh	Rin1 Abl conf	GFP quench	others
Nc1ccc(-c2nc3cc([N+](=O)[O-])ccc3o2)cc1	0	0	0	0	0	-	-
COc1cc(/C=C2\C(=O)ON=C2c2ccc(Cl)cc2)ccc1O	-	0	0	0	0	-	-
O=C(CN1C(=O)CSc2cc(S(=O)(=O)N3CCCCCC3)ccc21)NCCc1ccccc1	6.1	0	0	0	0	0	0
O=C(c1ccc2ccccc2c1)C1CCCN(C(=O)c2cccnc2)C1 (configuration not stated)	6.9	0	0	0	0	0	0
COc1ccc(OC)c(CN2CCN(S(=O)(=O)c3ccc(NC(C)=O)cc3)CC2)c1	10	0	0	0	0	0	0
O=C(NC1=C(Nc2ccc(Cl)cc2)C(=O)c2ccccc2C1=O)c1ccccc1	0	0	0	0	0	-	-
Cc1ccc(NC(=O)CN(C)C(=O)c2ccccc2OCc2c(C)noc2C)cc1	0	0	0	0	0	-	-
CN(C)CCC(c1ccccc1)c1ccccn1 (configuration not stated)	0	0	0	0	0	-	-
Cc1cccc(OCCCN2CCOCC2)c1C	0	0	0	0	0	-	-
C#CCOCCOCCOCCNc1nc(N2CCN(C(=O)CCCCCCCCCCNC(=O)Cn3cc(CCCCCN)nn3)CC2)nc(N2CCN(C(=O)CCCCCCCCCCNC(=O)[C@@H](CCC(=O)O)n3cc(CCCCCN)nn3)CC2)n1	0	-	-	-	-	-	-
COC(=O)c1cc(-c2ccccc2)c(=O)n2c1CCC2	-	0	0	0	0	-	-
COc1ccc(CN(C)CCCn2ccc(NC(=O)OCc3ccccc3)nc2=O)cc1OC	15	0	0	0	0	22	0	GFP quench dose=0
N#Cc1cccc(NC(=O)OC2CC3CC2[C@H]2CCCCN2[C@H]3Cc2ccccc2)c1 (some centres not stated)	-	0	0	0	0	-	-
O=C1CC(C(=O)Nc2ccccc2)C2(CCCC2)O1 (configuration not stated)	7.7	0	0	0	0	0	0
C#CCOCCOCCOCCNc1nc(N2CCN(C(=O)[C@H]([C@@H](C)CC)n3cc(CCCCN)nn3)CC2)nc(N2CCN(C(=O)[C@H](CCCCN)n3cc(CCCC)nn3)CC2)n1	0	0	0	0	0	-	-
C=CCNc1ncnc2c1ncn2[C@H]1CN(Cc2ccc(-c3ccccc3)cc2)C[C@@H](CO)O1	19	0	0	0	0	17	0	GFP quench dose=0
O=C(c1cc(C2CC2)on1)N(C1CCCCC1)C1CCOCC1	-	0	0	0	0	-	-
Cn1c(CCNC(=O)c2ccco2)nc2cc(NS(=O)(=O)c3ccc(Cl)cc3)ccc21	5.7	0	0	0	0	0	0
O=S(=O)(CC1NCCc2ccccc21)NCc1ccc(F)cc1 (configuration not stated)	-	0	0	0	0	-	-
COC(=O)C12C=C3CC(c4ccc(C(F)(F)F)cc4)=C3C(=O)N1Cc1[nH]c3ccccc3c1C2 (configuration not stated)	-	0	0	0	0	-	-
O=C(N/N=C/c1ccccc1Cl)C1CC1	0	0	0	0	0	-	-
COc1ccc(NS(=O)(=O)c2cc(N)ccc2N2CCOCC2)cc1	8.3	0	0	0	0	0	0
COC(=O)[C@]12C[C@H](CC(=O)NCc3cccc4ccccc34)C(=O)N(Cc3ccco3)C1=C[C@H](C1CCCC1)O[C@@H]2C	-	0	0	0	0	-	-
COc1ccc(OCC(=O)OCCN2C(=O)c3ccccc3C2=O)cc1	10	0	0	0	0	0	0
CCCC(=O)Nc1ccc(N2CCN(C(=O)c3cc4ccccc4o3)CC2)cc1	11	0	0	0	0	8.1	0
CN1CCN(C(c2ccccn2)c2cc(Cl)c3cccnc3c2O)CC1 (configuration not stated)	26	0	0	0	0	22	0	GFP quench dose=0
C#CCOCCOCCOCCNc1nc(N2CCOCC2)nc(N2CCN(C(=O)[C@H](Cc3ccc(O)cc3)n3cc([C@@H](N)CC(C)C)nn3)CC2)n1	14	0	0	0	0	15	0
CC(C)N=c1scc(-c2cccs2)n1/N=C/c1ccc(O)c(O)c1O	14	0	0	0	0	12	0
CC(=O)N1CCc2cc(S(=O)(=O)NCCC(=O)N(C)Cc3ccccc3F)ccc21	-	0	0	0	0	-	-
